{"data": "Measured values gathered from unrelated publications", "note": "Protocols differ between the studies behind these lines. pIC50: −log10 of the molar value."}
{"Structure (SMILES)": "COc1ccc(S(=O)(=O)ON=C2C=C(C)C(=O)C(C)=C2)cc1", "target or system": "HMEC", "assay": "cell growth or viability", "measurement": "CC50", "value": "> 15.5 µM"}
{"Structure (SMILES)": "CC(C)CN(C[C@@H](O)[C@H](Cc1ccccc1)NC(=O)O[C@H]1CO[C@H]2OCC[C@H]21)S(=O)(=O)c1ccc(N)cc1", "system": "BALB/c mouse, plasma", "setting": "intravenous, 25 mg/kg, 1 h", "measurement": "concentration", "value": "397 ng/mL"}
{"Structure (SMILES)": "CC(C)(O)c1ccccc1-c1ccc2[nH]c(/C=C/c3ccc(C(F)(F)F)cc3)nc2c1", "system": "male human, plasma", "setting": "oral, 30 mg, single dose, fasted, healthy volunteers", "measurement": "MRT", "value": "116 h"}
{"Structure (SMILES)": "CC(C)(Nc1nc(-c2ccccn2)nc2ccccc12)c1ccccn1", "system": "female BALB/c mouse, plasma", "setting": "oral, 50 mg/kg, 4 h", "measurement": "concentration", "value": "5060 ng/mL"}
{"Structure (SMILES)": "CC1=CC[C@H]2[C@@H]([C@@H]1CC[C@H]1[C@]3(C)CC[C@H](O)C(C)(C)O[C@H]3CC[C@]1(C)O)C(C)(C)CC[C@]2(C)O", "target or system": "KB 3-1", "assay": "cell growth or viability, MTT", "setting": "72 h", "measurement": "pIC50", "value": "< 4.30"}
{"Structure (SMILES)": "CC(C)Oc1cccc(-c2cnc(N3CCC(C(N)=O)CC3)s2)c1", "system": "male Swiss mouse, brain", "setting": "oral, 30 mg/kg, 12 h, single dose", "measurement": "concentration", "value": "0 nM"}
{"Structure (SMILES)": "CC(C)=CCC[C@@]1(C)C(CC[C@H]2[C@]3(C)CC[C@H](O)C(C)(C)O[C@H]3CC[C@@]2(C)O)=C(C)CC[C@H]1O", "target or system": "KB 3-1", "assay": "cell growth or viability, MTT", "setting": "72 h", "measurement": "pIC50", "value": "< 4.30"}
{"Structure (SMILES)": "CN(CCC(=O)O)C(=O)c1ccc2c(c1)CC[C@@H]1[C@@H]2CC[C@]2(C)C(c3cncc(F)c3)=CC[C@@H]12", "target or system": "UDP-glucuronosyltransferase 1A1 (UGT1A1, Homo sapiens, UniProt P22309)", "assay": "enzyme activity, inhibitor", "system": "human, liver microsomes", "measurement": "pIC50", "value": 5.39}
